pIC50: −log10 of the molar value. ≈ marks a conversion by molar mass, not a printed value.
Key:
[1] = system: Pseudomonas aeruginosa; assay: Antibacterial activity against Pseudomonas aeruginosa PAO1 harboring siderophore receptor piuA and pirA double mutant in Mueller-Hinton broth medium by CLSI broth microdilution method; assay type: functional
Summary of the method: (§1)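 MIC by CLSI broth microdilution in standard Mueller Hinton broth. Tested against wild-type P. aeruginosa PAO1 and an isogenic panel lacking one or more siderophore receptors.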

[2] = system: Pseudomonas aeruginosa; assay: Antibacterial activity against Pseudomonas aeruginosa PAO1 harboring siderophore receptor piuA and pfeA double mutant in Mueller-Hinton broth medium by CLSI broth microdilution method; assay type: functional; summary of the method: as §1
[3] = system: Pseudomonas aeruginosa; assay: Ratio of MIC for Pseudomonas aeruginosa PAO1 harboring siderophore receptor pirA mutant to MIC for wild type Pseudomonas aeruginosa PAO1 in Mueller-Hinton broth medium by CLSI broth microdilution method; assay type: functional
Summary of the method: (§2)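 Receptor-deficient PAO1 strain MIC divided by parent PAO1 MIC. Both MICs were obtained by CLSI broth microdilution in standard Mueller Hinton broth. A shift greater than 4× was taken to indicate that the deleted receptor(s) take part in drug uptake.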

[4] = system: Pseudomonas aeruginosa; assay: Ratio of MIC for Pseudomonas aeruginosa PAO1 harboring siderophore receptor piuA and pirA double mutant to MIC for wild type Pseudomonas aeruginosa PAO1 in Mueller-Hinton broth medium by CLSI broth microdilution method; assay type: functional
Summary of the method: (§3)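 Broth microdilution MIC per CLSI in standard Mueller-Hinton broth, run against wild-type P. aeruginosa PAO1 and isogenic PAO1 strains lacking one or more siderophore receptors. Value is the mutant-strain MIC divided by the PAO1 MIC.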

[5] = system: Pseudomonas aeruginosa; assay: Ratio of MIC for Pseudomonas aeruginosa PAO1 harboring siderophore receptor piuA, pfeA and pirA mutant to MIC for wild type Pseudomonas aeruginosa PAO1 in Mueller-Hinton broth medium by CLSI broth microdilution method; assay type: functional; summary of the method: as §3
[6] = system: Pseudomonas aeruginosa; assay: Antibacterial activity against Pseudomonas aeruginosa PAO1 in medium containing low-Fe by CLSI broth microdilution method; assay type: functional
Summary of the method: (§4)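 MIC by CLSI broth microdilution in a modified Mueller Hinton broth depleted of iron to mimic the low-iron in vivo environment. Tested against PAO1 and isogenic strains lacking one or more siderophore receptors.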

[7] = system: Pseudomonas aeruginosa; assay: Antibacterial activity against Pseudomonas aeruginosa PAO1 harboring siderophore receptor piuA mutant in medium containing low-Fe by CLSI broth microdilution method; assay type: functional; summary of the method: as §4
[8] = system: Pseudomonas aeruginosa; assay: Antibacterial activity against Pseudomonas aeruginosa PAO1 harboring siderophore receptor fptA mutant in medium containing low-Fe by CLSI broth microdilution method; assay type: functional; summary of the method: as §4
[9] = system: Pseudomonas aeruginosa; assay: Ratio of MIC for Pseudomonas aeruginosa PAO1 harboring siderophore receptor fpvA mutant to MIC for wild type Pseudomonas aeruginosa PAO1 in medium containing low-Fe by CLSI broth microdilution method; assay type: functional
Summary of the method: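 Ratio of strain MIC to PAO1 MIC. Both MICs were obtained by CLSI broth microdilution in iron-depleted modified Mueller Hinton broth. A shift greater than 4× versus the parent was read as the deleted receptor(s) taking part in uptake.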

[10] = system: Pseudomonas aeruginosa; assay: Ratio of MIC for Pseudomonas aeruginosa PAO1 harboring siderophore receptor piuA and fptA double mutant to MIC for wild type Pseudomonas aeruginosa PAO1 in medium containing low-Fe by CLSI broth microdilution method; assay type: functional
Summary of the method: (§5)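 CLSI broth microdilution MICs in a modified Mueller-Hinton broth depleted of iron to mimic low in vivo iron. Tested against wild-type PAO1 and isogenic siderophore receptor knockout strains. Reported as the knockout-strain MIC divided by the PAO1 MIC in the same iron-depleted medium.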

[11] = system: Pseudomonas aeruginosa; assay: Ratio of MIC for Pseudomonas aeruginosa PAO1 harboring siderophore receptor piuA and pirA double mutant to MIC for wild type Pseudomonas aeruginosa PAO1 in medium containing low-Fe by CLSI broth microdilution method; assay type: functional; summary of the method: as §5
[12] = system: Pseudomonas aeruginosa; assay: Ratio of MIC for Pseudomonas aeruginosa PAO1 harboring siderophore receptor piuA and pfeA double mutant to MIC for wild type Pseudomonas aeruginosa PAO1 in medium containing low-Fe by CLSI broth microdilution method; assay type: functional; summary of the method: as §5
[13] = system: Pseudomonas aeruginosa; assay: Ratio of MIC for Pseudomonas aeruginosa PAO1 harboring siderophore receptor piuA, pfeA and pirA mutant to MIC for wild type Pseudomonas aeruginosa PAO1 in medium containing low-Fe by CLSI broth microdilution method; assay type: functional; summary of the method: as §5
[14] = system: Pseudomonas aeruginosa; assay: Ratio of MIC for Pseudomonas aeruginosa PAO1 harboring siderophore receptor fptA mutant in MHB medium to MIC for Pseudomonas aeruginosa PAO1 harboring siderophore receptor fptA mutant in medium containing low-Fe by CLSI broth microdilution method; assay type: functional
[15] = system: Pseudomonas aeruginosa; assay: Antibacterial activity against Pseudomonas aeruginosa PAO1 harboring siderophore receptor fpvA mutant in medium containing aztreonam and low-Fe by CLSI broth microdilution method; assay type: functional
[16] = system: Pseudomonas aeruginosa; assay: Antibacterial activity against Pseudomonas aeruginosa PAO1 harboring siderophore receptor fptA mutant in medium containing aztreonam and low-Fe by CLSI broth microdilution method; assay type: functional
[17] = system: Pseudomonas aeruginosa; assay: Ratio of MIC for Pseudomonas aeruginosa PAO1 harboring siderophore receptor piuA mutant to MIC for wild type Pseudomonas aeruginosa PAO1 in medium containing aztreonam and low-Fe by CLSI broth microdilution method; assay type: functional
[18] = system: Pseudomonas aeruginosa; assay: Ratio of MIC for Pseudomonas aeruginosa PAO1 harboring siderophore receptor pirA mutant to MIC for wild type Pseudomonas aeruginosa PAO1 in medium containing aztreonam and low-Fe by CLSI broth microdilution method; assay type: functional
[19] = system: Pseudomonas aeruginosa; assay: Ratio of MIC for Pseudomonas aeruginosa PAO1 harboring siderophore receptor fptA mutant to MIC for wild type Pseudomonas aeruginosa PAO1 in medium containing aztreonam and low-Fe by CLSI broth microdilution method; assay type: functional
[20] = system: Pseudomonas aeruginosa; assay: Ratio of MIC for Pseudomonas aeruginosa PAO1 harboring siderophore receptor piuA and fpvA double mutant to MIC for wild type Pseudomonas aeruginosa PAO1 in medium containing aztreonam and low-Fe by CLSI broth microdilution method; assay type: functional
[21] = system: Pseudomonas aeruginosa; assay: Ratio of MIC for Pseudomonas aeruginosa PAO1 harboring siderophore receptor pirA and pfeA double mutant to MIC for wild type Pseudomonas aeruginosa PAO1 in medium containing aztreonam and low-Fe by CLSI broth microdilution method; assay type: functional
[22] = system: Pseudomonas aeruginosa; assay: Ratio of MIC for Pseudomonas aeruginosa PAO1 harboring siderophore receptor piuA, pfeA and pirA mutant to MIC for wild type Pseudomonas aeruginosa PAO1 in medium containing aztreonam and low-Fe by CLSI broth microdilution method; assay type: functional
[23] = system: Escherichia coli; assay: Antibacterial activity against Escherichia coli DH5alpha expressing beta-lactamase SHV-5 by CLSI broth microdilution method; assay type: functional; settings: DH5[alpha]
[24] = system: Escherichia coli; assay: Antibacterial activity against Escherichia coli DH5alpha expressing beta-lactamase SHV-12 by CLSI broth microdilution method; assay type: functional; settings: DH5[alpha]
[25] = system: Escherichia coli; assay: Antibacterial activity against Escherichia coli DH5alpha expressing beta-lactamase TEM-1 by CLSI broth microdilution method; assay type: functional; settings: DH5[alpha]
[26] = system: Escherichia coli; assay: Antibacterial activity against Escherichia coli DH5alpha expressing beta-lactamase KPC-3 by CLSI broth microdilution method; assay type: functional; settings: DH5[alpha]
[27] = system: Escherichia coli; assay: Antibacterial activity against Escherichia coli EC-28 by CLSI broth microdilution method; assay type: functional
[28] = system: Acinetobacter baumannii; assay: Antibacterial activity against Acinetobacter baumannii AB-3167 by CLSI broth microdilution method; assay type: functional
[29] = Displacement of fluorescent Bocillin FL from Pseudomonas aeruginosa PBP2
[30] = Displacement of fluorescent Bocillin FL from Pseudomonas aeruginosa PBP3
[31] = system: Pseudomonas aeruginosa; assay: Ratio of MIC for Pseudomonas aeruginosa PAO1 harboring siderophore receptor pirA and pfeA double mutant to MIC for wild type Pseudomonas aeruginosa PAO1 in Mueller-Hinton broth medium by CLSI broth microdilution method; assay type: functional; summary of the method: as §2
[32] = system: Pseudomonas aeruginosa; assay: Antibacterial activity against Pseudomonas aeruginosa PAO1 harboring siderophore receptor pirA mutant in Mueller-Hinton broth medium by CLSI broth microdilution method; assay type: functional; summary of the method: as §1

## CC(C)(O/N=C(\C(=O)N[C@H]1CON(C2(C(=O)O)C[C@H](N3C(=O)c4cc(O)c(O)cc4C3=O)C(=O)O2)C1=O)c1csc(N)n1)C(=O)O (some centres not stated)
[1]
  MIC: 16 µg/mL (≈ 24.1 µM)
[2]
  MIC: 8 µg/mL (≈ 12.1 µM)
[3]
  Ratio: 1
[4]
  Ratio: 32
[5]
  Ratio: 32
[6]
  MIC: ≤ 0.03 µg/mL
[7]
  MIC: 0.125 µg/mL (≈ 0.189 µM)
[8]
  MIC: 0.06 µg/mL (≈ 0.0906 µM)
[9]
  Ratio: 1
[10]
  Ratio: >=16
[11]
  Ratio: >=8
[12]
  Ratio: >=4
[13]
  Ratio: >=8
[14]
  Ratio: 64
[15]
  MIC: 2 µg/mL (≈ 3.02 µM)
[16]
  MIC: 4 µg/mL (≈ 6.04 µM)
[17]
  Ratio: 1
[18]
  Ratio: 1
[19]
  Ratio: 1
[20]
  Ratio: 1
[21]
  Ratio: 1
[22]
  Ratio: 1
[23]
  MIC: 0.03 µg/mL (≈ 0.0453 µM)
[24]
  MIC: 0.015 µg/mL (≈ 0.0226 µM)
[25]
  MIC: 0.06 µg/mL (≈ 0.0906 µM)
[26]
  MIC: 0.03 µg/mL (≈ 0.0453 µM)
[27]
  MIC: 0.25 µg/mL (≈ 0.377 µM)
[28]
  MIC: 0.06 µg/mL (≈ 0.0906 µM)
[29]
  pIC50: 5.43
[30]
  pIC50: 7.34
[31]
  Ratio: 1
[32]
  MIC: 0.5 µg/mL (≈ 0.755 µM)

— ChEMBL document CHEMBL3259701, “Siderophore receptor-mediated uptake of lactivicin analogues in gram-negative bacteria” (J Med Chem, 2014)
